The text below walks through data of the RNAGym collection of RNA variant scans (doi:10.1126/science.aae0568).

B1: tRNA (parent)
chain: GUUCCGUUGGCGUAAUGGUAACGCGUCUCCCUCCUAAGGAGAAGACUGCGGGUUCGAGUCCCGUACGGAACG

Fewer inactive variants are shown than the library holds.

The series covers variants of B1. Nature of the series: yeast fitness relative to wild type (ratio to wild type); higher = fitter; tRNA-Arg(CCU), competitive growth, 37 C, YPD. In a few lines:
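The tRNA-Arg(CCU) gene variants were made by chemical synthesis with a 3% per-site mutation rate at 69 sites and inserted at the native genomic locus of Saccharomyces cerevisiae. After pooling, the strains were competed in YPD at 37°C for 24 hours in six parallel replicates. Gene amplicons from the start population and each end population were read by 100-nucleotide paired-end sequencing, and Darwinian fitness relative to wild type was taken from genotype frequency changes. Genotypes needed ≥ 100 starting reads, and estimates < 0.5 were set to 0.5.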
In the case of GUUCCGUUGGUGUAAUGAUAACGCGUCUCCCUCCUUAGGAGAAGACUCCGGGUUCGAGUCCCGUACGGAACG [C11U G18A A36U G48C], the yeast fitness was no more than 0.5.
For GUUCCGUUGGUGUAAUGAUAACGCGUCUCCCUCCUAAGGAGAAGACUGCGGGUUCGAGUCCAGUACGGACCG [C11U G18A C62A A70C], the yeast fitness was no more than 0.5.
As for GUUCCGUUGGUGUAAUGGUAACGCAUCUUCCUCCUAAGGAGAAGACUGCGGGUUCGAGUCCCGUACAGAUCG [C11U G25A C29U G67A A70U], the yeast fitness is no more than 0.5.
For the variant GUUCCGUUGGUGUAAUGAUAACGCGUCUCCCUCCUAAGGACAAGACUGCGGGUUCGAGUCCCGUACGGAACG [C11U G18A G41C], the yeast fitness is no more than 0.5.
GUUCCGUUGGUGUAAUGGUAACGCGUCUCCCUCCUAAGGAGAAGACUGCGGGUUCGAGUCCUGUACGGAGCG [C11U C62U A70G]: the yeast fitness was determined as 0.753.
GUUCCGUUGGUGUAAUGCUAACGCGUCUCCAUCCUAAGGAGAAGACUGCGGGUUCGAGUCCCGUACGGAACG [C11U G18C C31A]: the yeast fitness is no more than 0.5.
For the variant GUUCCGUUGGUAUAAUGGUAACGCGUCUCCCUCCUAAGGAGAACAUUGCGGGUUCGAGUCCCGUACGGAACG [C11U G12A G44C C46U], the yeast fitness amounted to 0.575.
Regarding GUUCCGUUGGUGUAAUCGUAACGCGUCUCACUGCUAAGGAGAAGACUGCGGGUUCGAGUCUCGUACGGAACG [C11U G17C C30A C33G C61U], the yeast fitness stood at 0.581.
With GUUCCGUUGGUGUAAUGGUAACACGUCUCCCUGCUAAGGAGAAGACUGCGGGUUCGAGUCCCGUACGGCACG [C11U G23A C33G A69C], the yeast fitness is no more than 0.5.
For the variant GUUCCGUUGGUGUAAUGCUAACGCGUCUACCUCCUAAGGAGAAGACUGCGGGUUCGAGUCCCGUACCGAACG [C11U G18C C29A G67C], the yeast fitness was no more than 0.5.
Consider GUUCCGUUGGUGUAAUGGUAACCCGUCUCCGUCCUAAGGAGAAGACUGCGGGUUCGAGUGCCGUUCGGAACG [C11U G23C C31G C60G A65U], for which the yeast fitness was no more than 0.5.
As to GUUCCGUUGGUAUAAUGGUAACGCGUCUCCCUCCUAAGGAGAAGACUGCGGGUUCGAGUCCCGUACGGAACG [C11U G12A], the yeast fitness amounted to 0.998.
As for GUUCCGUUGGUAUAAUGGUAACGCGUCUCCUUCCUAAGGAGAAGACUGCGGGCUCGAGUCCCGUCCGGAACG [C11U G12A C31U U53C A65C], the yeast fitness was no more than 0.5.
Regarding GUUCCGUUGGUGUAAUGAUAACCCGUCUCCCUCUUAAGGAGAAGACUGCGGGUUCGAGACCCGUACGGACCG [C11U G18A G23C C34U U59A A70C], the yeast fitness is no more than 0.5.
In the case of GUUCCGUUGGUGUAAUGGUAACGCGUCUCCCUCCUAAGGAGAAGACUGCGGGUUCGAGUCCCGUAAGGAACG [C11U C66A], the yeast fitness is 0.65.
Regarding GUUCCGUUGGUGUAAUGGUAACGCGUCUCCCUCCUAAGGAGAAGACUGCGGGUUCGAGUCCCGUAGGGAACG [C11U C66G], the yeast fitness turned out to be 0.745.
For the variant GUUCCGUUGGUAUAAUGGUAACGUGUCUCCCUCGUAAGGAGAAGACUGCGGGUUCGAGUCCCGUACGGAACG [C11U G12A C24U C34G], the yeast fitness is no more than 0.5.
With GUUCCGUUGGUAUAAUGGUAACGCGUCUCCUUCCUAAGGAGAAGACUGCGGGCUCGAGUCCCGUACGGUACG [C11U G12A C31U U53C A69U], the yeast fitness is no more than 0.5.
As for GUUCCGUUGGUGUAAUGGUAACGCGUCUCCCUCCUAAGGAGAAGACUGCGGGUUCGAGUCCGAUACGGAACG [C11U C62G G63A], the yeast fitness was found to be 0.529.
To GUUCCGUUGGUGUAAUCGUCACGCGUCUCCCUCCUAAGGAGAAGACUGCGGGUUCGAGUCCCGUACGGAACG [C11U G17C A20C] belongs no more than 0.5.
In the case of GUUCCGUUGGUGUAAUGCUAACGCGUCUCCCUCCUAAGGAGACGACUGCGGAUUCGAGUCCCGUACGGAACG [C11U G18C A43C G52A], the yeast fitness is no more than 0.5.
For GUUCCGUUGGUGUAAUAGUAACGCGUCUCCCUCCUAAGGAGAAGACUGCGGGUUCGAGUCCCGUACGGAACG [C11U G17A], the yeast fitness turned out to be 0.961.
For GUUCCGUUGGUCUAAUGGUAACGCGCCUCCCUCCUAAGGUGAAGACUGCGGGUUCGUGUCCCGUACGGAACG [C11U G12C U26C A40U A57U], the yeast fitness stood at 0.612.
For GUUCCGUUGGUAUAAUGGUAACGCGUUUCCCUCCUAAGGAGAAGACUGCGGAUUCGAGUCCUGUACGGAACG [C11U G12A C27U G52A C62U], the yeast fitness is no more than 0.5.
On to GUUCCGUUGGUAUAAUGCUAACGCGUCUCCCUCCUAAGGAGAAGACCGCGGGUUCGAGUCCCGUACGCAACG [C11U G12A G18C U47C G68C], for which the yeast fitness was no more than 0.5.
Next, GUUCCGUUGGUAUGAUGGUAACGCGUCUCCCUCCUAAGGAGAAGACUGCGGGCUCGAGUCCCGUACGGAACG [C11U G12A A14G U53C]: no more than 0.5; GUUCCGUUGGUGUAAUGGUAACACGUCUCCCUCCUAAGGAGAAGACUGCGGGUUCGAGUCCCGUACGGAACG [C11U G23A]: 0.952; GUUCCGUUGGUGUAAUGGUAACCCGUCUCCCUCCUAAGGAGAAGACUGCGGGUUCGAAUCCCGUACGGAUCG [C11U G23C G58A A70U]: 0.541.
In the case of GUUCCGUUGGUGUAAUAGUAACGCGUCUCCCUCCUAAGGAGAAGACUACGCGUUCGAGUACCGCACGGAACG [C11U G17A G48A G51C C60A U64C], the yeast fitness was found to be 0.623.
GUUCCGUUGGUGUAAUGGUAACGCGUCUCCCUCCUAAGGAGAAGACUGCGGGUUCGAGUCGCGUACGGAACG [C11U C61G]: the yeast fitness is 0.638.
In the case of GUUCCGUUGGUGUAAUGGUAACGCGUCUCCCUCCUAAGGAGAAGACUGCGGGUUCGAGUCACGUACGGAACG [C11U C61A], the yeast fitness came to 0.869.
To GUUCCGUUGGUGUAAUAGUAACGCGUCUCCCUCCAAAAGAGAAGACUGCGGGUUCGAGUCGCGUACGGAACG [C11U G17A U35A G38A C61G] belongs no more than 0.5; to GUUCCGUUGGUGUAAUUGUAACGCGUUUCCAUCCCAAGGAGAAGACUGCGGGUUGGAGUCCCGUAUGGACCG [C11U G17U C27U C31A U35C C55G C66U A70C], no more than 0.5; to GUUCCGUUGGUGUAAUGCUAACGCGUCUCCCUGCUAAGGAGAAAAGUGCGGGUUCGAGUCCCGUAUGGAACG [C11U G18C C33G G44A C46G C66U], 0.606.
Turning to GUUCCGUUGGUGUAAUGGUAACGCAUCUCCCUCCUAAGGAGAAGACUGCGGGUUCGAGUCCCGUACGGAACG [C11U G25A], the yeast fitness amounted to 0.867.
On to GUUCCGUUGGUGUAAUGCUAACGGGUCUCCCUCCUAAGGAGAAGAAUGCGGGUUCGAGUCCCGUACGGAACG [C11U G18C C24G C46A], for which the yeast fitness came out at 0.537.
To GUUCCGUUGGUAUAAUGGUAACGCGUCUCCUUCCUAAGGAGAAGACUGCGGGCUCGAGUCCCAUCCGGAACG [C11U G12A C31U U53C G63A A65C] belongs no more than 0.5; to GUUCCGUUGGUGUAAUGAUAACGCGUCUCCCUCCUAGGGAGAAGACUGCGGGUUCGAGUCCCGUACGGAACG [C11U G18A A37G], no more than 0.5.
